Measurements pooled from the literature.
Each line is one published result; the experiments were not run side by side.
Target: Serine/threonine-protein kinase PAK 2 (PAK2, Homo sapiens, UniProt Q13177)

SMILES | observed | mode | technique | concentration | setting | quantity | value
COc1ccc2oc(-c3ccc4nc(N)oc4c3)c/c(=N\c3ccccc3NC(=O)CCN)c2c1 | binding | – | – | 1 µM | – | remaining binding | 98%
Cc1cc(O)c(-c2ccc([C@@H](C)CN(C)C)cc2)c2c1[nH]c(=O)c1sccc12 | cell-free assay | inhibitor | – | 0.1 µM | lysate | inhibition | -5.59%
C=CC(=O)N1CCC([C@@H]2CCNc3c(C(N)=O)c(-c4ccc(Oc5ccccc5)cc4)nn32)CC1 | enzyme activity | inhibitor | – | 1 µM | – | inhibition | 23%
CN1CCN(C(=O)c2ccc(NC(=O)Nc3ccc(N(C)c4ccnc(Nc5ccc(CS(C)(=O)=O)cc5)n4)cc3)cc2)CC1 | binding | – | – | 1 µM | – | remaining binding | 50%
C1=C/COCc2cc(ccc2OCCN2CCCC2)Nc2nccc(n2)-c2cccc(c2)COC/1 | binding | – | – | 0.1 µM | – | remaining binding | 94%
CO[C@@H]1[C@H](N(C)C(=O)c2ccccc2)C[C@H]2O[C@]1(C)n1c3ccccc3c3c4c(c5c6ccccc6n2c5c31)C(=O)NC4 | enzyme activity | inhibitor | – | 1 µM | – | inhibition | 28%
N#Cc1ccc(NC(=O)Nc2ccccc2)cc1 | cell-free assay | – | competition with immobilised ligand | 25 µM | – | remaining binding | 82%
CCCCC(=O)Nc1ccc(-c2ccc3ncn(CCC)c(=O)c3c2)cn1 | binding | – | competition with immobilised ligand | 0.5 µM | – | remaining binding | 91%
C#Cc1cnc(Nc2ccnc(CO)c2)nc1Nc1ccccc1S(C)(=O)=NC#N (stereo not shown) | cell-free assay | – | – | 1 µM | – | remaining signal | 48%
C[C@H]1CC[C@H](n2c3cnccc3c3cnc(Nc4ccc5c(n4)CCN(C(=O)CO)C5)nc32)CC1 | cell-free assay | – | – | 1 µM | – | remaining signal | 76%
